Data set [1] in a line: Partition coefficient (logP). The conditions noted are these: octanol/water. The data set is classed as physicochemical. The method in brief: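 log P (1-octanol/water) computed with a standard software package. For one analogue it was also measured by a spectrophotometric method.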
Data set [2] concerns HL-60. The data set can be described thus: Compound was evaluated for in vitro cytotoxic activity against human HL-60 leukemia cell line. The data set is classed as functional, cell-based.
Data set [3] deals with L1210. Put plainly: Compound was evaluated for in vitro cytotoxic activity against mouse L-1210 leukemia cell line. Type of data set: functional, cell-based.

The values below come from ChEMBL document CHEMBL1135573, “New stereocontrolled synthesis and biological evaluation of 5-(1'-hydroxyalkyl)-3-methylidenetetrahydro-2-furanones as potential cytotoxic agents” (J Med Chem, 2002).

Usually logP stands for the decadic logarithm of the partition coefficient of the neutral form, usually between octanol and water. Low values mean a more hydrophilic compound, high ones a more lipophilic compound. As a reminder, the IC50 is the concentration that gives 50% inhibition.

On to `C=C1C[C@H]([C@H](O)CCC)OC1=O`, for which the logP in data set [1] stood at 1.59. For the same compound, the IC50 in data set [2] (Homo sapiens, HL-60) is 51.9 µM; in data set [3] (Mus musculus, L1210) it was 18.5 µM.

The compound `C=C1C[C@H]([C@@H](C)O)OC1=O` returned a log partition coefficient (logP) in data set [1] of 0.55. The half-maximal inhibitory concentration (IC50) in data set [2] (Homo sapiens, HL-60) is 47.3 µM; in data set [3] (Mus musculus, L1210), 19.3 µM.

The compound `C=C1C[C@](C)(CO)OC1=O` gave a logP in data set [1] of 0.44. Moreover, the IC50 in data set [2] (Homo sapiens, HL-60) was 51.3 µM; in data set [3] (Mus musculus, L1210), 26.7 µM.

Take CARBOPLATIN: the half-maximal inhibitory concentration (IC50) in data set [2] (hl-60) came out at 2.9 µM; in data set [3] (l1210) it was 9.7 µM.

Regarding `C=C1C[C@H]([C@H](O)c2ccccc2)OC1=O`, the logP in data set [1] amounted to 1.8. In addition, the IC50 worked out at 36.4 µM in data set [2] (Homo sapiens, HL-60); 6.9 µM in data set [3] (Mus musculus, L1210); 8 µM in data set [3] (l1210).

With `C=C1C[C@H]([C@H](C)O)OC1=O`, the IC50 in data set [2] (Homo sapiens, HL-60) is 46.8 µM; in data set [3] (Mus musculus, L1210), 17.3 µM.

`C=C1C[C@H]([C@@H](O)CCC)OC1=O`: the IC50 in data set [2] (Homo sapiens, HL-60) is 52.6 µM; in data set [3] (Mus musculus, L1210), 16.9 µM.

On to `C=C1C[C@H]([C@@H](O)c2ccccc2)OC1=O`, for which the IC50 in data set [2] (Homo sapiens, HL-60) was 41.2 µM; in data set [3] (Mus musculus, L1210), 7.5 µM.
